Measured values from ChEMBL document CHEMBL1123247, “Nucleoside conjugates. 7. Synthesis and antitumor activity of 1-beta-D-arabinofuranosylcytosine conjugates of ether lipids” (J Med Chem, 1986).

How the values were obtained:
P388 [1] = test: Antitumor activity was determined against the ip implanted P388 leukemia in mice by percent increase in life span at 300 mg/kg (treatment of 1qd schedule) dosage; settings: route intraperitoneal
L1210 [2] = test: Antitumor activity against ic implanted L1210 lymphoid leukemia in mice expressed as active dose range (1, 5, 9qd treatment schedule) required to produce increase in life span by >25% was determined; Range is 100-167; assay type: functional, Mus musculus
How it was run: (§1)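 DBA/2J mice, groups of 6 (26-32 g), got 1 × 10^5 L1210 cells ic on day 0. Dosing was ip starting 24 h later, as a sonicated solution or suspension in 0.9% NaCl with 0.5% Tween-80, over a wide dose range. Mice were followed daily until death. Median survival T/C was taken from survivors per NCI protocols, and ILS = (T/C − 1) × 100. Active range means doses giving ILS ≥25%; optimal dose means greatest ILS.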

L1210 [3] = test: Antitumor activity was determined against the ic implanted L1210 lymphoid leukemia in mice by change in […] at 167 mg/kg (treatment of 1, 5, 9qd schedule) dosage; assay type: functional, Mus musculus
How it was run: (§2)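 DBA/2J mice, 6 per group (wt 26-32 g), inoculated ic with 1×10^5 L1210 cells on day 0. Dosing ip began 24 h after inoculation, with a sonicated solution or suspension in 0.9% NaCl containing 0.5% Tween-80, given over a range of doses. Animals were followed daily until death. Body weight change, median survival T/C, and %ILS = (T/C − 1) × 100 were computed from survivors per NCI protocols.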

L1210 [4] = test: Antitumor activity against ic implanted L1210 lymphoid leukemia in mice expressed as active dose range (1-5qd treatment schedule) required to produce increase in life span by >25% was determined; Range is 40-100; assay type: functional, Mus musculus
How it was run: as §1

P388 [5] = test: Antitumor activity was determined against the ip implanted P388 leukemia in mice by range in survival days at 133 mg/kg (treatment of 1,5,9qd schedule) dosage; Range is 23->45; assay type: functional, Mus musculus; settings: route intraperitoneal
P388 [6] = test: Antitumor activity against ip implanted P388 leukemia in mice expressed as active dose range (1 qd treatment schedule) required to produce increase in life span by >25% was determined; Range is 300-500; assay type: functional, Mus musculus
How it was run: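 P388 leukemia: 1 × 10^6 cells were given ip on day 0 to DBA/2J mice, groups of 6 (23-33 g). Treatment was ip from 24 h after inoculation, vehicle 0.9% NaCl with 0.5% Tween-80. Mice were observed daily until death or 45 days. Median survival T/C was calculated from survivors per NCI protocols, and ILS = (T/C − 1) × 100. Active range means doses giving ILS ≥25%; optimal dose means greatest ILS.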

P388 [7] = test: Antitumor activity was determined against the ip implanted P388 leukemia in mice by percent median survival rate (treated/control) at 500 mg/kg (treatment of 1qd schedule) dosage; 15.0/11.0; assay type: functional, Mus musculus; settings: route intraperitoneal
P388 [8] = test: Antitumor activity was determined against the ip implanted P388 leukemia in mice by 45-day survivors in mice at 200 mg/kg (treatment of 1-5qd schedule) dosage; assay type: functional, Mus musculus; settings: route intraperitoneal
How it was run: (§3)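 DBA/2J mice, 23-33 g, in groups of 6, were inoculated ip with 1×10^6 P388 cells on day 0. Dosing was ip from 24 h on the stated schedules, in 0.9% NaCl with 0.5% Tween-80 (sonicated solution or suspension). Survival was followed daily until death or 45 days. Median T/C was calculated from survivors per NCI protocols, with ILS = (T/C − 1) × 100.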

L1210 [9] = test: Antitumor activity against ic implanted L1210 lymphoid leukemia in mice expressed as active dose range (1-5qd treatment schedule) required to produce increase in life span by >25% was determined; Range is 50-300; assay type: functional, Mus musculus
How it was run: as §1

L1210 [10] = test: Antitumor activity was determined against the ip implanted L1210 leukemia in mice by percent median survival rate (treated/control) at 400 mg/kg (treatment of 1qd schedule) dosage; 9.5/8.0; assay type: functional, Mus musculus; settings: route intraperitoneal
How it was run: (§4)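 DBA/2J mice, 23-28 g, in groups of 6, were inoculated ip with 1×10^6 L1210 cells on day 0. Dosing was ip starting 24 h later on the stated daily schedules. Conjugates were given as sonicated solutions and reference prodrugs as suspensions in 0.9% NaCl with 0.5% Tween-80. Mice were observed daily until death or 45 days. Median survival T/C was calculated from survivors per NCI protocols.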

L1210 [11] = test: Antitumor activity was determined against the ic implanted L1210 lymphoid leukemia in mice by change in […] at 100 mg/kg (treatment of 1-9qd schedule) dosage; assay type: functional, Mus musculus
How it was run: as §2

P388 [12] = test: Antitumor activity was determined against the ip implanted P388 leukemia in mice by percent median survival rate (treated/control) at 67 mg/kg (treatment of 1,5,9qd schedule) dosage; 25.5/11.0; assay type: functional, Mus musculus; settings: route intraperitoneal
L1210 [13] = test: Antitumor activity was determined against the ip implanted L1210 leukemia in mice by percent median survival rate (treated/control) at 400 mg/kg (treatment of 1qd schedule) dosage; 25.0/7.0; assay type: functional, Mus musculus; settings: route intraperitoneal
How it was run: as §4

L1210 [14] = test: Antitumor activity was determined against the ip implanted L1210 leukemia in mice by 45-day survivors in mice at 40 mg/kg (treatment of 1-5qd schedule) dosage; assay type: functional, Mus musculus; settings: route intraperitoneal
How it was run: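 DBA/2J mice in groups of 6 (wt 23-28 g) were inoculated ip with 1×10^6 L1210 cells on day 0. Dosing was ip from 24 h, in 0.9% NaCl with 0.5% Tween-80 (conjugates sonicated), across a range of doses. Mice were observed daily until death or 45 days. Median T/C was computed from survivors per NCI protocols, and ILS = (T/C − 1)×100.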

P388 [15] = test: Antitumor activity was determined against the ip implanted P388 leukemia in mice by 45-day survivors in mice at 500 mg/kg (1 qd treatment schedule) dosage; assay type: functional, Mus musculus; settings: route intraperitoneal
How it was run: as §3

L1210 [16] = test: Antitumor activity was determined against the ip implanted L1210 leukemia in mice by change in […] at 40 mg/kg (treatment of 1-5qd schedule) dosage; assay type: functional, Mus musculus; settings: route intraperitoneal
How it was run: (§5)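 DBA/2J mice, 6 per group (wt 23-28 g), inoculated ip with 1×10^6 L1210 cells on day 0. Treatment was given ip in 0.9% NaCl with 0.5% Tween-80, starting 24 h later. Weight change was taken on day 8. Mice were observed daily until death or 45 days. Median survival T/C and %ILS = (T/C − 1) × 100 came from survivors per NCI protocols, and 45-day survivors were counted.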

L1210 [17] = test: Antitumor activity was determined against the ic implanted L1210 lymphoid leukemia in mice by range in survival days at 300 mg/kg (1 qd treatment schedule) dosage; Range is 19-23; assay type: functional, Mus musculus
L1210 [18] = test: Antitumor activity was determined against the ip implanted L1210 leukemia in mice by change in […] at 300 mg/kg (treatment of 1qd schedule) dosage; assay type: functional, Mus musculus; settings: route intraperitoneal
How it was run: as §5

L1210 [19] = test: Antitumor activity against ic implanted L1210 lymphoid leukemia in mice expressed as active dose range (1-5qd treatment schedule) required to produce increase in life span by >25% was determined; Range is 40-80; assay type: functional, Mus musculus
How it was run: as §1

L1210 [20] = test: Antitumor activity was determined against the ip implanted L1210 leukemia in mice by percent median survival rate (treated/control) at 40 mg/kg (treatment of 1-5qd schedule) dosage; 30.0/8.0; assay type: functional, Mus musculus; settings: route intraperitoneal
How it was run: as §4

CCCCCCCCCCCCCCCCOCC(COP(=O)(O)OP(=O)(O)OC[C@H]1O[C@@H](n2ccc(N)nc2=O)[C@@H](O)[C@@H]1O)OC(=O)CCCCCCCCCCCCCCC (mixture of isomers)
ILS (P388 [1]): >309 | Active dose range (L1210 [2]): 100 mg/kg/day | Weight change (L1210 [3]): -1.15 g mouse-1 | Active dose range (L1210 [4]): 40 mg/kg/day | Range (P388 [5]): 23 | Active dose range (P388 [6]): 300 mg/kg/day

Nc1ccn([C@@H]2O[C@H](CO)[C@@H](O)[C@@H]2O)c(=O)n1 [CYTARABINE]
T/C (P388 [7]): 15% | Survivors (P388 [8]): 0 | Active dose range (L1210 [9]): 50 mg/kg/day | T/C (L1210 [10]): 9.5% | Weight change (L1210 [11]): -5.8

CCCCCCCCCCCCCCCCCCOCC(COP(=O)(O)OP(=O)(O)OC[C@H]1O[C@@H](n2ccc(N)nc2=O)[C@@H](O)[C@@H]1O)OC(=O)CCCCCCCCCCCCCCC (mixture of isomers)
T/C (P388 [12]): 25.5% | T/C (L1210 [13]): 25%

CCCCCCCCCCCCCCCC(=O)OC[C@H](COP(=O)(O)OP(=O)(O)OC[C@H]1O[C@@H](n2ccc(N)nc2=O)[C@@H](O)[C@@H]1O)OC(=O)CCCCCCCCCCCCCCC
Survivors (L1210 [14]): 1 | Survivors (P388 [15]): 4 | Weight change (L1210 [16]): -1.9 g mouse-1 | Range (L1210 [17]): 19 | Weight change (L1210 [18]): -0.62 g mouse-1 | Active dose range (L1210 [19]): 40 mg/kg/day | median survival time (L1210 [20]): 30 days
